Experimental data: publication PMC10793424 (bioRxiv, 2024)
Read-outs that look alike come from different tables or passages of the source.

What was measured:
[1] = plasma, 3 mg/kg subcutaneous, CD-1 mice
serum PTH = test: Serum PTH after subcutaneous injection; assay type: in vivo, C57/B6 mice; settings: WT B6 mice
In short: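 Wild-type B6 mice given subcutaneous injections. Serum PTH was followed over 8 h after 1 mg/kg or 10 mg/kg. Dose comparison used serum PTH sampled 30 min after injection at several doses. n = 10 mice per dose, n = 5 at 10 mg/kg. Reference compound doses were corrected for molecular weight to match molar amounts. Unpaired Student's t-test.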

[2] = test system: PTH secretion from parathyroid glands; test: Ex vivo parathyroid gland culture: PTH secretion and Ca2+ set-point; assay type: cell-based, mouse
In short: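 Glands from 4-week-old wild-type C57/B6 mice, incubated sequentially with rising test compound (0.01 nM–50 µM) at 0.75 mM [Ca2+]e for dose-response. For set-point, 50 or 500 nM compound under rising [Ca2+]e. PTH secretion rate per gland per hour was normalized between vehicle basal rate (0.5 mM) and rate at 3.0 mM. Set-point is the [Ca2+]e suppressing 50% of Ca-suppressible secretion. n = 8 gland groups, mean ± SEM.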

in vivo = settings: male, CD-1, mouse, sc, 3 mg/kg
[3] = for duration of significantly lowered serum calcium / lowest level of serum calcium: 3 mg/kg subcutaneous; for lowest level of serum calcium: from 2.2 mM
[4] = 1 mg/kg (3.1 µmol/kg, equimolar) subcutaneous

Row | SMILES | Cmax [1] [nM] | time of Cmax [1] [min] | suppression of PTH secretion (serum PTH) (serum PTH; [4]) | suppression of PTH secretion (serum PTH) (serum PTH; 10 mg/kg (31 µmole/kg) subcutaneous) | calcium set point for PTH secretion ([2]; PAM at 50 nM, vehicle 1.47 mM) [mM] | calcium set point for PTH secretion ([2]; PAM at 500 nM, vehicle 1.5 mM) | Cmax (in vivo) [ng/mL] | duration of significantly lowered serum calcium [3] | lowest level of serum calcium [3] [mM] | IC50 ([2]; Mus musculus, read-out: IC50 in suppressing PTH secretion) [nM] | hypocalcemic action ([3]; 3.1 µmol/kg (~1 mg/kg) subcutaneous)
1 | C[C@@H](NCCCc1cccc(C(F)(F)F)c1)c1cccc2ccccc12 [cinacalcet] | 150 | 15 | less effective | fully suppress | 1.23 | ~ 0.94 mM | 58.9 | more than 8 hrs | 1.7 | – | –
2 | C[C@@H](N[C@H]1CCN(c2ccc(CC(=O)O)cc2)C1)c1cccc2ccccc12 [evocalcet] | – | 60 | fully suppress | – | 1 | 0.76 mM | – | more than 8 hrs | 1.6 | 998 | particularly robust
